Activity calls are given as the source filed them. No cut-off for these calls is given here.

For the assay, the target named is T1, Phosphatidylinositol 3,4,5-trisphosphate 5-phosphatase 2 (Mus musculus) (UniProt Q6P549).
T1 sequence (whole entry): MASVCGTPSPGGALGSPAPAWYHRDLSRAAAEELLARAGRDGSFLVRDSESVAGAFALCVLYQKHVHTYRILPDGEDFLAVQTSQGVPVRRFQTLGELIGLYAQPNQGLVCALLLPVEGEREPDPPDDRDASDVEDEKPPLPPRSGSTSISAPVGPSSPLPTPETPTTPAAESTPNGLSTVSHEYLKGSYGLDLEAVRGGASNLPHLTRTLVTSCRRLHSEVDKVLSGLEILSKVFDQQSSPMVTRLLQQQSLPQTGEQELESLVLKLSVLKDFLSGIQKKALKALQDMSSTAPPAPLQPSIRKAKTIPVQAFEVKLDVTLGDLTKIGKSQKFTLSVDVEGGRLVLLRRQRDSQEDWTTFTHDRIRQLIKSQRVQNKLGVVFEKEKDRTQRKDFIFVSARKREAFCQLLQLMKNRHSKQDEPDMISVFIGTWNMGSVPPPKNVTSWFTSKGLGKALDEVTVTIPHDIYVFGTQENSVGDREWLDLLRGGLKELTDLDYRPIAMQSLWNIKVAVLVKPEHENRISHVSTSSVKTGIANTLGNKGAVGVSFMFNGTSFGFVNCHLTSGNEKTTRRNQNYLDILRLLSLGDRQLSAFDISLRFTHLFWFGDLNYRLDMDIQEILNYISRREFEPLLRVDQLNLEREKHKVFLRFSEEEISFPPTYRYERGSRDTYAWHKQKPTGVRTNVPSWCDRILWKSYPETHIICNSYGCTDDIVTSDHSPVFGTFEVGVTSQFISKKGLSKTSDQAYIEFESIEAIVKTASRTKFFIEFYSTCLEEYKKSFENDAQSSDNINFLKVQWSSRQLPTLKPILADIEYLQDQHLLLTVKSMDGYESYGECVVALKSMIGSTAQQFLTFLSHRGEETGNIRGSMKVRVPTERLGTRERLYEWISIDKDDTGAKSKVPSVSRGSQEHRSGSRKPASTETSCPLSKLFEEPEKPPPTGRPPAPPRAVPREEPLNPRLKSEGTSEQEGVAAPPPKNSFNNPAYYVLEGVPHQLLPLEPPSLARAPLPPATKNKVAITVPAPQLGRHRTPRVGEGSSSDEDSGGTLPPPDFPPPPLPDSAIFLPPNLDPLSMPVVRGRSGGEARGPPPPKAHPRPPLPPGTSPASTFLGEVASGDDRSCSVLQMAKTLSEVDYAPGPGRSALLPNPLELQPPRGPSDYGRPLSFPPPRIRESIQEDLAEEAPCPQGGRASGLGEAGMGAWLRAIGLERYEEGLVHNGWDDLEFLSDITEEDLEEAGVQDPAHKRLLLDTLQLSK
The assay can be described thus: Inhibition of SHIP2 in mouse 3T3L1 cells assessed as reduction of TNF-alpha induced decrease in insulin-stimulated Akt phosphorylation at Thr308 at 10 uM treated for 15 mins after TNF alpha challenge for 16 hrs and prior to insulin stimulation measured after 2 hrs by Western blot analysis. The class given is cell-based. The conditions noted are these: 3T3-L1. The method in brief:
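3T3-L1 fibroblasts differentiated into adipocytes, then serum-starved 16 h with TNFα 20 ng/mL. Treated with compound 10 µM or 0.1% DMSO for 15 min, then stimulated with 17 nM insulin at 37 °C for 2 h. Cells lysed on ice at pH 7.5 and Thr308 phospho-Akt measured by western blot. Results given as fold change versus TNFα+insulin control. Mean ± SE.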

Turning to `O=C(Cc1c(F)cccc1F)Nc1cc(OCc2ccc(Cl)cc2)ccn1`, the inhibition entry is “Active”.

The values above are taken from ChEMBL document CHEMBL2331279, “Rational design and synthesis of 4-substituted 2-pyridin-2-ylamides with inhibitory effects on SH2 domain-containing inositol 5'-phosphatase 2 (SHIP2)” (Eur J Med Chem, 2013).
